Laboratory results reported in ChEMBL document CHEMBL4725241, “Discovery of BMS-986235/LAR-1219: A Potent Formyl Peptide Receptor 2 (FPR2) Selective Agonist for the Prevention of Heart Failure” (J Med Chem, 2020).
Calls of active or inactive are those of the source. No cut-off for these calls is given here.

How the values were obtained:
[1] = Half life in cynomolgus monkey at 3 mg/kg, po by LC-MS/MS analysis; assay type: ADME, organism-based, Macaca fascicularis; conditions: in vivo
Procedure, shortened: (§1)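 Male animals dosed orally with a suspension in 0.5% MC. Blood was taken into EDTA 2K capillaries and plasma was stored frozen. Plasma was mixed with methanol/acetonitrile (1:1) plus internal standard, centrifuged, and drug was measured by LC-MS/MS. AUC0-inf was obtained by the trapezoidal rule, extrapolated with kel from the terminal phase. t1/2 = ln2/kel.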

[2] = AUC (0 to infinity) in Crl:CD(SD) rat at 1 mg/kg, po by LC-MS/MS analysis; assay type: ADME, organism-based; set-up: time infinity, route oral, dose 1 mg/kg; conditions: in vivo; procedure, shortened: as §1
[3] = Oral bioavailability in Crl:CD(SD) rat at 1 mg/kg by LC-MS/MS analysis; assay type: ADME, organism-based; conditions: in vivo
Procedure, shortened: (§2)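 Oral bioavailability = (AUC0-inf,po/dose po)/(AUC0-inf,iv/dose iv) × 100. Oral dosing used a 0.5% MC suspension. IV dosing used a DMSO/PEG400/saline (5/47.5/47.5) solution, with CD1(ICR) mice for the iv arm. Plasma drug levels were measured by LC-MS/MS after methanol/acetonitrile extraction with internal standard.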

[4] = Oral bioavailability in BALB/cCrSlc mouse at 1 mg/kg by LC-MS/MS analysis; assay type: ADME, organism-based; conditions: in vivo; procedure, shortened: as §2
[5] = Oral bioavailability in Beagle dog at 1 mg/kg by LC-MS/MS analysis; assay type: ADME, organism-based, Canis lupus familiaris; conditions: in vivo
[6] = Clearance in monkey liver microsome at 0.1 umol/l and measured for 60 mins by LC-MS/MS analysis; assay type: ADME, Macaca mulatta; conditions: rhesus monkey, microsomes, 1 h, 0.1 µM, dose 0.1 µmol/L
Procedure, shortened: (§3)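 Liver microsomes (1 mg protein/mL final) with an NADPH regenerating system were preincubated 5 min at 37°C, then given 0.1 µmol/L compound. Samples were taken at 0-60 min, quenched in methanol/acetonitrile with internal standard, and analysed by LC-MS/MS. Runs were in triplicate. kel came from 5-30 min points. CLint = kel/protein concentration (mL/min/mg protein).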

[7] = Clearance in dog liver microsome at 0.1 umol/l and measured for 60 mins by LC-MS/MS analysis; assay type: ADME, Canis lupus familiaris; conditions: microsomes, 1 h, 0.1 µM, dose 0.1 µmol/L; procedure, shortened: as §3
CHO [8] = experiment: Selectivity ratio of agonist activity at mouse FPR1 expressed in CHO cells to agonist activity at mouse FPR2 expressed in CHO cells; assay type: cell-based
Procedure, shortened: (§4)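 Ratio of FPR1 to FPR2 EC50 from the CHO-cell forskolin/IBMX cAMP HTRF assay, 30 min at room temperature, 4-parameter logistic fit.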

[9] = target: T1, Formyl peptide receptor 2 (Mus musculus, UniProt O88536); experiment: Agonist activity at mouse FPR2 expressed in CHO cells assessed as reduction cAMP accumulation incubated for 1 hr by TR-FRET assay; assay type: cell-based
T1 sequence (O88536 whole entry): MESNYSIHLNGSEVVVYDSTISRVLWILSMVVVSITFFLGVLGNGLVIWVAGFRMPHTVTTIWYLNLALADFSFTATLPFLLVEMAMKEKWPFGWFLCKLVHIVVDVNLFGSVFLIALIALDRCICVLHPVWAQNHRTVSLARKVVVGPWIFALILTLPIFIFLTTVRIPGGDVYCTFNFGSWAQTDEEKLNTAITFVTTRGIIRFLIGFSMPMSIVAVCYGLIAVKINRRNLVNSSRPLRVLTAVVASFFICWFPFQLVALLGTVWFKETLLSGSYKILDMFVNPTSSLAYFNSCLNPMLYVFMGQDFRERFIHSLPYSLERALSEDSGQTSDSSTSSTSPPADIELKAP

CHO [10] = experiment: Selectivity ratio of agonist activity at human FPR1 expressed in CHO cells to agonist activity at human FPR2 expressed in CHO cells; assay type: cell-based; procedure, shortened: as §4
[11] = target: T2, N-formyl peptide receptor 2 (Homo sapiens, UniProt P25090); experiment: Agonist activity at human FPR2 expressed in HEK 293 cells co-expressing Galpha15 measured every 1.5 sec for 80 sec by Fluo-4 NW staining based scanning fluorometric method; assay type: cell-based, HEK293
T2 sequence (P25090 whole entry): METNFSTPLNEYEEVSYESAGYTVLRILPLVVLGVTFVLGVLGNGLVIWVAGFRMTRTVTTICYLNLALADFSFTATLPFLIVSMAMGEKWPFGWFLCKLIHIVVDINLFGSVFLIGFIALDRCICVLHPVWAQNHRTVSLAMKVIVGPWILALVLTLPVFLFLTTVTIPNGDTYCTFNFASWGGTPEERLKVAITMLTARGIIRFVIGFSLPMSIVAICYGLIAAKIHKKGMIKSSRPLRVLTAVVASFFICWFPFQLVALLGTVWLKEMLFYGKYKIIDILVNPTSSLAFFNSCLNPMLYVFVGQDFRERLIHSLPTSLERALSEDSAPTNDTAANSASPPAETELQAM
Procedure, shortened: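 HEK293 cells were transiently co-transfected with FPR plus Gα15 (Lipofectamine 2000), then reseeded after 24 h on poly-D-lysine plates and grown one more day. Cells were loaded with Fluo-4 NW for 45 min at 37°C. Compound was added and fluorescence (ex 485/em 525 nm) read for 80 s at 1.5 s intervals. Response = maximal peak minus basal.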

[12] = Total clearance in Beagle dog at 1 mg/kg, iv by LC-MS/MS analysis; assay type: ADME, organism-based, Canis lupus familiaris; conditions: in vivo
Procedure, shortened: (§5)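 Male animals received intravenous solution in DMSO/PEG400/saline (5/47.5/47.5). EDTA plasma was extracted with methanol/acetonitrile (1:1) plus internal standard and quantified by LC-MS/MS. AUC0-inf was calculated by the trapezoidal rule with terminal-phase kel extrapolation.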

[13] = Volume of distribution at steady state in Beagle dog at 1 mg/kg, iv by LC-MS/MS analysis; assay type: ADME, organism-based, Canis lupus familiaris; conditions: in vivo, read-out: Vdss; procedure, shortened: as §5
[14] = Cmax in cynomolgus monkey at 3 mg/kg, po by LC-MS/MS analysis; assay type: ADME, organism-based, Macaca fascicularis; set-up: route oral, dose 3 mg/kg; conditions: in vivo; procedure, shortened: as §1
Mus musculus = experiment: Cardioprotective activity in C57BL/6 mouse model of LAD coronary artery ligation-induced myocardial infarction assessed as reduction in heart weight at 0.3 mg/kg, po and measured after 28 days; assay type: functional, organism-based; conditions: time 28.0 day
Procedure, shortened: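 Male C57BL/6 mice (10-12 weeks) underwent permanent LAD ligation under ketamine/xylazine, with shams having an untightened suture. Compound (0.3 mg/kg/d) or vehicle was given by oral gavage once daily (5 mL/kg) from post-MI day 4 for 24 days. Endpoints were taken at 28 days post-MI; scar length was quantified from LV cross sections.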

[15] = Total clearance in cynomolgus monkey at 1 mg/kg, iv by LC-MS/MS analysis; assay type: ADME, organism-based, Macaca fascicularis; conditions: in vivo; procedure, shortened: as §5
[16] = target: T2, N-formyl peptide receptor 2; experiment: Agonist activity at human FPR2 expressed in CHO-K1 cells assessed as stimulation of beta-arrestin recruitment; assay type: cell-based
[17] = Cmax in BALB/cCrSlc mouse at 1 mg/kg, po by LC-MS/MS analysis; assay type: ADME, organism-based; set-up: route oral, dose 1 mg/kg; conditions: in vivo; procedure, shortened: as §1
[18] = AUC (0 to infinity) in cynomolgus monkey at 3 mg/kg, po by LC-MS/MS analysis; assay type: ADME, organism-based, Macaca fascicularis; set-up: time infinity, route oral, dose 3 mg/kg; conditions: in vivo; procedure, shortened: as §1
[19] = Oral bioavailability in cynomolgus monkey at 3 mg/kg by LC-MS/MS analysis; assay type: ADME, organism-based, Macaca fascicularis; conditions: in vivo; procedure, shortened: as §2
[20] = AUC (0 to infinity) in Beagle dog at 1 mg/kg, po by LC-MS/MS analysis; assay type: ADME, organism-based, Canis lupus familiaris; set-up: route oral, time infinity, dose 1 mg/kg; conditions: in vivo; procedure, shortened: as §1
[21] = Clearance in rat liver microsome at 0.1 umol/l and measured for 60 mins by LC-MS/MS analysis; assay type: ADME; conditions: microsomes, 1 h, 0.1 µM, dose 0.1 µmol/L; procedure, shortened: as §3

SMILES: COc1cc(F)c([C@@H]2CNC(=O)[C@H]2NC(=O)Nc2ccccc2)c(F)c1 [BMS-986235]
- half-life [1]: 5 h
- AUC(0-inf) [2]: 0.64 µM·h
- bioavailability [3]: 67%
- bioavailability [4]: 24%
- bioavailability [5]: 50%
- CLH [6]: 30 µL/min/mg
- CLH [7]: 42 µL/min/mg
- Ratio EC50 (CHO [8]): 1000
- EC50 [9]: 0.5 nM
- Ratio EC50 (CHO [10]): 80
- EC50 [11]: 0.41 nM
- clearance [12]: 6.6 mL/min/kg
- Vd [13]: 0.98 L/kg
- Cmax [14]: 800 nM
- Activity (Mus musculus): Active
- clearance [15]: 12 mL/min/kg
- EC50 [16]: 130 nM
- Cmax [17]: 160 nM
- AUC(0-inf) [18]: 5.8 µM·h
- bioavailability [19]: 49%
- AUC(0-inf) [20]: 5.7 µM·h
- CLH [21]: 21 µL/min/mg
